Laboratory results as given in ChEMBL document CHEMBL1649102, “Stereochemical survey of digitoxin monosaccharides: new anticancer analogues with enhanced apoptotic activity and growth inhibitory effect on human non-small cell lung cancer cell” (ACS Med Chem Lett, 2011).
Calls of active or inactive are those of the source. The calls are words filed in the database; no cut-off is given here.

What was measured:
[1] = tested on: NCI-H460; assay: Cytotoxicity against human NCI-H460 cells assessed as cell death at 50 nM after 12 hrs by Hoechst-33342 staining and propidium iodide staining; type: functional, cell-based; details: NCI-H460, 12 h
Procedure, shortened: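 NCI-H460 cells were seeded at 50,000 cells/well for 12 h, then exposed 12 h in serum-free medium (DMSO <0.1%). Cells were stained with Hoechst 33342 (10 µg/ml) and propidium iodide (20 µg/ml) for 30 min at 37°C. Condensed or fragmented nuclei were scored by fluorescence microscopy, and apoptotic index = apoptotic/total nuclei ×100. Duplicate wells, ≥3 runs (N = 6).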

[2] = tested on: NCI-H460; assay: Growth inhibition of human NCI-H460 cells after 48 hrs by MTT assay; type: functional; details: NCI-H460, 48 h
Procedure, shortened: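 NCI-H460 cells in RPMI 1640 with 10% FBS were seeded at 10,000 cells/well for 12 h. Drug was diluted 1000× from DMSO into 1% FBS medium (DMSO <0.1%). Time-course runs used 50 nM; dose–response runs used 48 h exposure. Viability was read by MTT (4 h), with formazan dissolved in DMSO for 45 min and read at 562 nm. Triplicate wells, ≥3 runs (N = 9), two-way ANOVA.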

[3] = Growth inhibition of human NCI60 cells; type: functional
Procedure, shortened: (§1)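 NCI-60 cell lines grown in RPMI 1640 with 5% FBS and 2 mM L-glutamine, plated at 5,000–40,000 cells/well and preincubated 24 h. Time-zero plates were TCA-fixed. Drug was given at five concentrations (10-fold or ½-log dilutions from DMSO stock) for 48 h at 37°C. Cells were TCA-fixed, stained with SRB, and read at 515 nm. GI50 is where [(Ti−Tz)/(C−Tz)]×100 = 50.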

[4] = tested on: MOLT-4; assay: Growth inhibition of human MOLT4 cells; type: functional; procedure, shortened: as §1
[5] = tested on: A549; assay: Growth inhibition of human A549 cells; type: functional; procedure, shortened: as §1
[6] = tested on: NCI-H460; assay: Growth inhibition of human NCI-H460 cells; type: functional; procedure, shortened: as §1
[7] = tested on: HCT-116; assay: Growth inhibition of human HCT116 cells; type: functional; procedure, shortened: as §1
[8] = tested on: OVCAR-3; assay: Growth inhibition of human OVCAR3 cells; type: functional; procedure, shortened: as §1
[9] = tested on: OVCAR-8; assay: Growth inhibition of human OVCAR8 cells; type: functional; procedure, shortened: as §1
[10] = tested on: 786-0; assay: Growth inhibition of human 786-0 cells; type: functional; procedure, shortened: as §1
[11] = tested on: A498; assay: Growth inhibition of human A498 cells; type: functional; procedure, shortened: as §1
[12] = tested on: ACHN; assay: Growth inhibition of human ACHN cells; type: functional; procedure, shortened: as §1
[13] = tested on: CAKI-1; assay: Growth inhibition of human Caki1 cells; type: functional; procedure, shortened: as §1
[14] = tested on: RXF 393; assay: Growth inhibition of human RXF393 cells; type: functional; procedure, shortened: as §1
[15] = tested on: SN12C; assay: Growth inhibition of human SN12C cells; type: functional
Procedure, shortened: (§2)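 NCI-60 panel SRB assay. Cells in RPMI 1640 with 5% FBS and 2 mM L-glutamine, plated at 5,000-40,000 cells/well and grown 24 h before dosing; time-zero plates TCA-fixed. Five concentrations (10-fold or ½ log dilutions, from DMSO stock) applied for 48 h at 37°C. TCA fixation (16% final for suspension cells), SRB stain, absorbance 515 nm; GI50 from net protein increase versus control.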

[16] = tested on: TK-10; assay: Growth inhibition of human TK10 cells; type: functional; procedure, shortened: as §2
[17] = tested on: UO-31; assay: Growth inhibition of human UO31 cells; type: functional; procedure, shortened: as §2
[18] = tested on: DU-145; assay: Growth inhibition of human DU145 cells; type: functional; procedure, shortened: as §1
[19] = tested on: NCI-H460; assay: Induction of apoptosis human NCI-H460 cells assessed as cellular degradation at 50 nM after 12 hrs by Hoechst-33342 staining; type: functional
Procedure, shortened: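 NCI-H460 seeded 50,000 cells/well for 12 h, then exposed 12 h in serum-free medium (DMSO <0.1%). Stained 30 min at 37°C with 10 µg/ml Hoechst 33342 plus 20 µg/ml propidium iodide. Condensed or fragmented nuclei scored by fluorescence microscopy; apoptotic index = apoptotic/total nuclei ×100. 2 replicate wells, ≥3 runs (N = 6).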

C[C@H]1O[C@@H](O[C@H]2[C@@H](O)C[C@H](O[C@H]3[C@@H](O)C[C@H](O[C@H]4CC[C@@]5(C)[C@H](CC[C@@H]6[C@@H]5CC[C@]5(C)[C@@H](C7=CC(=O)OC7)CC[C@]65O)C4)O[C@@H]3C)O[C@@H]2C)C[C@H](O)[C@@H]1O [DIGITOXIN]
IC50 [1]: 0.357 µM | GI50 [2]: 0.0107 µM

C[C@@H]1O[C@@H](O[C@H]2CC[C@@]3(C)[C@H](CC[C@@H]4[C@@H]3CC[C@]3(C)[C@@H](C5=CC(=O)OC5)CC[C@]43O)C2)C=C[C@H]1O
GI50 [3]: 0.001 µM

C[C@H]1O[C@H](O[C@H]2CC[C@@]3(C)[C@H](CC[C@@H]4[C@@H]3CC[C@]3(C)[C@@H](C5=CC(=O)OC5)CC[C@]43O)C2)C=C[C@@H]1O
GI50 [3]: 0.001 µM

C[C@@H]1O[C@@H](O[C@H]2CC[C@@]3(C)[C@H](CC[C@@H]4[C@@H]3CC[C@]3(C)[C@@H](C5=CC(=O)OC5)CC[C@]43O)C2)CC[C@H]1O [RAMNODIGIN]
growth inhibition (GI) [4]: Active | growth inhibition (GI) [5]: Active | growth inhibition (GI) [6]: Active | growth inhibition (GI) [7]: Active | growth inhibition (GI) [8]: Active | growth inhibition (GI) [9]: Active | growth inhibition (GI) [10]: Active | growth inhibition (GI) [11]: Active | growth inhibition (GI) [12]: Active | growth inhibition (GI) [13]: Active | growth inhibition (GI) [14]: Active | growth inhibition (GI) [15]: Active | growth inhibition (GI) [16]: Active | growth inhibition (GI) [17]: Active | growth inhibition (GI) [18]: Active | GI50 [3]: 0.012 µM | IC50 [1]: 0.0557 µM | Activity [19]: 33% | GI50 [2]: 0.0022 µM

C[C@H]1O[C@H](O[C@H]2CC[C@@]3(C)[C@H](CC[C@@H]4[C@@H]3CC[C@]3(C)[C@@H](C5=CC(=O)OC5)CC[C@]43O)C2)CC[C@@H]1O
GI50 [3]: 0.113 µM
